The text below walks through data of ChEMBL document CHEMBL1136621 (Bioorg Med Chem Lett, 2003).

Data set [1] deals with T1, Thymidine phosphorylase (Homo sapiens) (UniProt P19971).
T1 sequence (whole entry): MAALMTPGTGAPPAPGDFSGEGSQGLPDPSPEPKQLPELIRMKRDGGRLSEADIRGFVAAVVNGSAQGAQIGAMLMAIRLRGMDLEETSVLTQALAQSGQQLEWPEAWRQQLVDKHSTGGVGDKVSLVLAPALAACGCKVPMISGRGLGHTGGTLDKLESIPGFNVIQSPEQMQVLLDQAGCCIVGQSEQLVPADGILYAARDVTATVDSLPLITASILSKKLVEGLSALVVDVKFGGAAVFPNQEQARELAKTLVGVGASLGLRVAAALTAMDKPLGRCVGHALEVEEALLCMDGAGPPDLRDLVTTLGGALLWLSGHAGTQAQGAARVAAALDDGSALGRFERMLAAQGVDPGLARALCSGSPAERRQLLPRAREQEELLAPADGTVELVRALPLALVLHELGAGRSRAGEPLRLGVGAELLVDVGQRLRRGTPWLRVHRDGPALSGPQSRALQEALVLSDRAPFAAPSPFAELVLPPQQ
Nature of the data set: Susceptibility to thymidine phosphorylase (ThdPase) at a substrate concentration of 1.0 mM.

The target of data set [2] is T2, Dihydropyrimidine dehydrogenase [NADP(+)] (Homo sapiens, UniProt Q12882).
T2 sequence (Q12882 whole entry): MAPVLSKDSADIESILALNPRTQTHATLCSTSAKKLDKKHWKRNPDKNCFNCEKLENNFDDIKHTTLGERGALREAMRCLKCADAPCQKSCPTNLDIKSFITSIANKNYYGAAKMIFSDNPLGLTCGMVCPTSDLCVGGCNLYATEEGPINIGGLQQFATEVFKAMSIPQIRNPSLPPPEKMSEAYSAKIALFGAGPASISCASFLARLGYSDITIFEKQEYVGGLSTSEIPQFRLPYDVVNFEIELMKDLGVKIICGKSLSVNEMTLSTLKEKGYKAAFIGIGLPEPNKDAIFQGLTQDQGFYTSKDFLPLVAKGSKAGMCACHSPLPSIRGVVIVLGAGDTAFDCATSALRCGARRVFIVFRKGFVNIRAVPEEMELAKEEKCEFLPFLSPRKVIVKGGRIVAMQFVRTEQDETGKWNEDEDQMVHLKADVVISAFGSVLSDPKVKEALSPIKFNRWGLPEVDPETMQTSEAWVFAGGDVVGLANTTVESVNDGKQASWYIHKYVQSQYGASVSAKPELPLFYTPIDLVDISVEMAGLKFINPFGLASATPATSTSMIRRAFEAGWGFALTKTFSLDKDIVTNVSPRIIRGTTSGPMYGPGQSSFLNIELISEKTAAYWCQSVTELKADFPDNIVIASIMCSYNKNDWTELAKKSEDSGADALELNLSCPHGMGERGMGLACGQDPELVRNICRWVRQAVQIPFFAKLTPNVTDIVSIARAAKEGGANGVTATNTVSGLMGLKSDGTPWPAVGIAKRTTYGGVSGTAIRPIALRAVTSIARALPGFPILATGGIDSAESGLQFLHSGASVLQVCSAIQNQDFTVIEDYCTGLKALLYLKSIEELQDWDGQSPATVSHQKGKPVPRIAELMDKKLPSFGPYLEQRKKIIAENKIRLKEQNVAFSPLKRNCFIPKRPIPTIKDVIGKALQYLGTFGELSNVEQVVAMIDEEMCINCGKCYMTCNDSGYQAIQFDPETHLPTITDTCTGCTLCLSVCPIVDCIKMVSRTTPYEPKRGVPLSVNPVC
Nature of the data set: Inhibitory activity against dihydropyrimidine dehydrogenase (DPD).

Data set [3] deals with Mus musculus. The data set can be described thus: Tumour concentration of 5-FU in HT-3 (human cervical cancer) xenograft mice at 1.38 mg/kg oral dose co-administered with 135 mg/kg Capecitabine. In kind it is functional. (In general: In xenograft studies the graft and the host belong to different species.)
The nature of data set [4]: Ratio of tumor and plasma 5-FU concentration in HT-3 (human cervical cancer) xenograft mice on co-administration with Capecitabine. The class given is functional.
The target in data set [5] is T3, Cocaine esterase (Homo sapiens, UniProt O00748).
T3 sequence (O00748 whole entry): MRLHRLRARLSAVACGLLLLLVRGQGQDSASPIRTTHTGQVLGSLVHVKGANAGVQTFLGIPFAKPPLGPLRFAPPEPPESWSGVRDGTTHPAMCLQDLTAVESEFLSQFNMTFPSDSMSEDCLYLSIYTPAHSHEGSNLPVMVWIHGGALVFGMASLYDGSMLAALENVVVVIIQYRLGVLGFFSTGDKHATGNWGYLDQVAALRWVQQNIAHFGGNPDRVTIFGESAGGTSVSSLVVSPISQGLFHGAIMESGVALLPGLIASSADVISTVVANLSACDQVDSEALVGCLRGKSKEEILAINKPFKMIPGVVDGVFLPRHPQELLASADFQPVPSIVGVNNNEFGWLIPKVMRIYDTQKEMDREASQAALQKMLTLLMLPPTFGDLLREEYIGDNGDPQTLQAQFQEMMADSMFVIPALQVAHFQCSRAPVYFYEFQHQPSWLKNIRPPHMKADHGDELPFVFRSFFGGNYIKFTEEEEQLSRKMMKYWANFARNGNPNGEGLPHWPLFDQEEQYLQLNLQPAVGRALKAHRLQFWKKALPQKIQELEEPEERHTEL
Nature of the data set: Susceptibility to carboxylesterase in human intestine at a concentration 2.5 mM. The settings on record: 2500 µM. The class given is tissue-based. An outline of the steps:
(§1)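 Crude enzyme extracts from human liver and intestine; substrate at 2.5 mM. Conversion rate expressed as nmol/mg protein/h. L/I is the ratio of the liver rate to the intestine rate.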

Data set [6] concerns the target T3, Cocaine esterase. The data set can be described thus: Susceptibility to carboxylesterase in human liver at a concentration 2.5 mM. In kind it is tissue-based. The following applies: 2500 µM. An outline of the steps: as §1
In the next data set the test system is Lung carcinoma cell line. Nature of the data set: Antitumor activity in human lung carcinoma. In kind it is functional.
Data set [7] concerns Mus musculus. The data set can be described thus: Plasma concentration of 5-FU in HT-3 (human cervical cancer) xenograft mice at 135 mg/kg oral dose. The class given is functional, organism-based. On the set-up: dose 135 mg/kg.
Data set [8] relates to Mus musculus. The data set can be described thus: Tumour concentration of 5-FU in HT-3 (human cervical cancer) xenograft mice at 135 mg/kg oral dose. In kind it is functional.
The subject of data set [9] is carboxylesterase (Homo sapiens). Nature of the data set: Relative susceptibility to human carboxylesterase in liver and intestine (L/I ratio).
Data set [10] has as its target Cytidine deaminase (Homo sapiens) (UniProt P32320). Nature of the data set: Susceptibility to Cyd deaminase at a substrate concentration of 2.0 mM.
Data set [11] in a line: Stability at pH 2.0-7.4 determined 2 hours after treatment. In kind it is physicochemical. The following applies: buffer, read-out: Stability. The gist of the method: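 Compound held in aqueous solution at pH 2.0–7.4 for 2 h at 37 °C. Stability reported as the percentage of compound remaining.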
Data set [12] can be described thus: Stability in serum determined 1 hour after treatment. In kind it is ADME, cell-free. The following applies: read-out: Stability. An outline of the steps:
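Compound incubated in serum; stability reported as the percentage remaining after 1 h.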

The species named for data set [13] is Homo sapiens. The data set can be described thus: Susceptibility to human liver enzyme at a concentration 2.5 mM. In kind it is functional. The gist of the method: as §1
The species entered for data set [14] is Homo sapiens. The data set can be described thus: Susceptibility to human intestine enzyme at a concentration 2.5 mM. The class given is functional. The gist of the method:
as §1

Data set [15] concerns Mus musculus. Nature of the data set: Plasma concentration of 5-FU in HT-3 (human cervical cancer) xenograft mice at 33.7 mg/kg oral dose co-administered with 135 mg/kg Capecitabine. The class given is functional, organism-based.
For data set [16], the system named is Mus musculus. The data set can be described thus: Tumour concentration of 5-FU in HT-3 (human cervical cancer) xenograft mice at 33.7 mg/kg oral dose co-administered with 135 mg/kg Capecitabine. In kind it is functional.

Sequence of Cytidine deaminase (Homo sapiens) (P32320 whole entry): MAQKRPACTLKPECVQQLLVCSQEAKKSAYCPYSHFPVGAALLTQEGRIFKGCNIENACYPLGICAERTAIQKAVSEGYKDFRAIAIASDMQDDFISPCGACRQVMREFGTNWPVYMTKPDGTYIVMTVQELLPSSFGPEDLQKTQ

In turn, `C[C@H]1O[C@@H](n2cc(I)c(=O)[nH]c2=O)[C@H](O)C1O` (single isomer, unassigned) returned a Relative susceptibility in data set [1] of 2.3.
`C[C@H]1O[C@@H](n2cc(F)c(=O)[nH]c2=O)[C@H](O)C1O` (single isomer, unassigned) gave a Relative susceptibility in [1] of 1.
In data set [2], `C=Cc1cnc(O)nc1O` registered an IC50 of 89 nM. Besides, the “Tumour_[5-FU]” value in the data set on Mus musculus [3] came out at 12 nmol/g. Besides, the Ratio_tumour/plasma in data set [4] was 3.8.
Regarding `CCCCCOC(=O)Nc1nc(=O)n([C@@H]2O[C@H](C)[C@@H](O)[C@H]2O)cc1F` [CAPECITABINE], the results for the Susceptibility at Cocaine esterase [5] and on Cocaine esterase [6] were 5.3 nmol/mg protein/h and 79 nmol/mg protein/h, respectively. Besides, the Activity with Lung carcinoma cell line came out at 377 mg/kg. This compound showed a Plasma [5-FU] in the data set with Mus musculus [7] of 0.62 nmol/mL. Further, in the data set on Mus musculus [8], the “Tumour_[5-FU]” value was found to be 3.5 nmol/g.
Turning to `C=Cc1cn([C@@H]2O[C@H](C)[C@@H](O)[C@H]2O)c(=O)nc1NC(=O)OCCCCC`, the Susceptibility is on record as less than 5 nmol/mg protein/h at Cocaine esterase [5] and 110 nmol/mg protein/h on Cocaine esterase [6]. Also, in data set [9], the Susceptibilty Ratio (Liver/Intestine) is greater than 22.
In the case of `C[C@H]1O[C@@H](n2cc(I)c(N)nc2=O)[C@H](O)[C@@H]1O`, in data set [10], the Relative susceptibility was determined as 0.33.
In turn, `N#Cc1c[nH]c(=O)[nH]c1=O` displayed an IC50 in data set [2] of 200 nM.
The compound `C#Cc1cn([C@@H]2O[C@H](C)C(O)[C@H]2O)c(=O)[nH]c1=O` (single isomer, unassigned) had a Relative susceptibility in data set [1] of 5.
In data set [2], `O=c1[nH]cc(I)c(=O)[nH]1` returned an IC50 of 220 nM.
In data set [2], `C#Cc1c[nH]c(=O)[nH]c1=O` displayed an IC50 of 14 nM.
`C=Cc1cn([C@@H]2O[C@H](C)C(O)[C@H]2O)c(=O)[nH]c1=O` (single isomer, unassigned): the Relative susceptibility in data set [1] worked out at 0.2.
As for `Oc1ncc(/C=C/c2ccccc2)c(O)n1`, the IC50 in [2] was 43 nM.
For `C=Cc1cn([C@@H]2O[C@H](C)[C@@H](OC(C)=O)[C@H]2OC(C)=O)c(=O)nc1N`, in data set [11], the remaining at 2 h worked out at 100%. Moreover, the remaining at 1 h in data set [12] was determined as 61%. Further, the Susceptibility in the data set filed under Homo sapiens [13] turned out to be 130 nmol/mg protein/h; in the data set filed under Homo sapiens [14], 28 nmol/mg protein/h. The Plasma [5-FU] in the data set with Mus musculus [15] was 1 nmol/mL. In addition, in the data set with Mus musculus [16], the “Tumour_[5-FU]” value is given as 13 nmol/g. Further, the Ratio_tumour/plasma in data set [4] stood at 13.
Consider `CCCCCOC(=O)Nc1nc(=O)n([C@@H]2O[C@H](C)[C@@H](O)[C@H]2O)cc1I`, for which the values for the Susceptibility at Cocaine esterase [5] and on Cocaine esterase [6] were 18 nmol/mg protein/h and 90 nmol/mg protein/h, respectively. Besides, the Susceptibilty Ratio (Liver/Intestine) in data set [9] is 5.
`C[C@H]1O[C@@H](n2cc(/C=C/c3ccccc3)c(=O)[nH]c2=O)[C@H](O)C1O` (single isomer, unassigned): the Relative susceptibility in data set [1] was less than 0.01.
`O=c1[nH]cc(Cc2cccc(OCc3ccccc3)c2)c(=O)[nH]1` registered an IC50 in [2] of 97 nM.
Take `C[C@H]1O[C@@H](n2cc(Cc3cccc(OCc4ccccc4)c3)c(=O)[nH]c2=O)[C@H](O)C1O` (single isomer, unassigned): the Relative susceptibility in data set [1] is less than 0.01.
On to `C[C@H]1O[C@@H](n2cc(C#N)c(=O)[nH]c2=O)[C@H](O)C1O` (single isomer, unassigned), for which the Relative susceptibility in data set [1] was less than 0.01.
`C#Cc1cn([C@@H]2O[C@H](C)[C@@H](O)[C@H]2O)c(=O)nc1N` displayed a Relative susceptibility in data set [10] of 0.034.
Consider `C=Cc1cn([C@@H]2O[C@H](C)[C@@H](O)[C@H]2O)c(=O)nc1N`, for which, in [10], the Relative susceptibility is 0.14.
On to `C[C@H]1O[C@@H](n2cc(F)c(N)nc2=O)[C@H](O)[C@@H]1O`, for which the Relative susceptibility in data set [10] came out at 1.

In general, IC50 refers to the concentration at which inhibition is half-maximal. High values mean weaker potency in that assay, low ones greater potency in that assay.
